The source made the active and inactive calls. The rule behind the calls is not given here.
Tests used:
CCRF-CEM = test: Cytotoxicity against human CCRF-CEM cells after 48 hrs by SRB assay; type: functional
Outline: (§1)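 NCI-60 human tumour cell panel screen, second stage, run by the NCI Developmental Therapeutics Program. Compounds were tested at five concentrations (0.01, 0.1, 1, 10 and 100 μM). Percentage growth was plotted against log10 concentration for each cell line. GI50, TGI and LC50 were taken from these dose-response curves.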

NCI-H23 = test: Cytotoxicity against human NCI-H23 cells after 48 hrs by SRB assay; type: functional; conditions: NCI-H23, 48 h
Outline: (§2)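 Second-stage NCI-60 panel run by the NCI Developmental Therapeutics Program, covering nine tumour subpanels. Five concentrations were tested: 0.01, 0.1, 1, 10 and 100 μM. Percentage growth at each level was plotted against log10 drug concentration. GI50, TGI and LC50 were read from these dose-response curves. Subpanel MID values were divided into the full-panel MID to give selectivity ratios.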

NCI-H322M = test: Cytotoxicity against human NCI-H322M cells after 48 hrs by SRB assay; type: functional; outline: as §2
MDA-MB-435 = test: Cytotoxicity against human MDA-MB-435 cells after 48 hrs by SRB assay; type: functional; conditions: MDA-MB-435, 48 h; outline: as §2
SK-MEL-2 = test: Cytotoxicity against human SK-MEL-2 cells after 48 hrs by SRB assay; type: functional; conditions: SK-MEL-2, 48 h; outline: as §2
OVCAR-3 = test: Cytotoxicity against human OVCAR3 cells after 48 hrs by SRB assay; type: functional; conditions: OVCAR-3, 48 h; for CC50: read-out: LC50 (the source's name); outline: as §2
DU-145 [1] = test: Cytotoxicity against human DU145 cells after 48 hrs by SRB assay; type: functional; conditions: DU-145, 48 h; outline: as §1
[2] = Cytotoxicity against human Hs578T cells after 48 hrs by SRB assay; type: functional; conditions: Hs-578T; outline: as §1
[3] = Cytotoxicity against human SV-HUC1 cells assessed as survival rate after 72 hrs by MTT assay; type: cell-based; conditions: SV-HUC1 cells, read-out: Survival
Outline: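 SV-HUC-1 cells grown in Ham's F-12K with 5% heat-inactivated fetal calf serum, 37 °C, 5% CO2. About 2×10^3 cells/well plated for 24 h, then a range of compound concentrations (DMSO stock diluted into medium; vehicle 0.1% DMSO) for 72 h. MTT added for 3 h at 37 °C; absorbance 570 nm.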

[4] = Cytotoxicity against human WPMY-1cells assessed as survival rate after 72 hrs by MTT assay; type: cell-based; conditions: WPMY-1 cells, read-out: Survival
Outline: (§3)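 About 2×10^3 cells/well preincubated 24 h at 37 °C, 5% CO2. Compound freshly dissolved in DMSO, diluted into complete medium and added at various concentrations (vehicle 0.1% DMSO) for 72 h. MTT added for 3 h at 37 °C, absorbance read at 570 nm, survival rate derived.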

[5] = Cytotoxicity against human RWPE1 cells assessed as survival rate after 72 hrs by MTT assay; type: cell-based, RWPE-1; conditions: RWPE1 cells, read-out: Survival; outline: as §3
DU-145 [6] = test: Induction of apoptosis in human DU145 cells assessed as early apoptotic cells at 3 to 12 uM after 24 hrs by flow cytometry; type: functional, cell-based
DU-145 [7] = test: Induction of apoptosis in human DU145 cells assessed as cell rounding and shrinkage at 5 uM after 24 hrs by phase contrast microscopy analysis; type: functional, cell-based
Outline: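 DU-145 cells were seeded at 5×10^5 per 10 cm dish and treated with various concentrations for 24 h. Unfixed cells were examined and photographed by phase-contrast microscopy for rounding and shrinkage.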

DU-145 [8] = test: Induction of apoptosis in human DU145 cells assessed as decrease in total PARP at 3 to 12 uM after 48 hrs by Western blotting; type: functional, cell-based
DU-145 [9] = test: Induction of apoptosis in human DU145 cells assessed as increase in cleaved PARP at 3 to 12 uM after 48 hrs by Western blotting; type: functional, cell-based
Outline: (§4)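 DU-145 cells were exposed to various concentrations for 48 h. Cells were washed in PBS and lysed on ice for 30 min, then spun at 120000g for 15 min. Protein was measured by Bradford, run on 12% SDS-PAGE and blotted to PVDF. Blots were probed for cleaved PARP and cleaved caspase-3 with chemiluminescent detection and β-actin as loading control; n=3 independent experiments.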

DU-145 [10] = test: Induction of apoptosis in human DU145 cells assessed as decreased levels of cyclin D1 at 3 to 18 uM after 48 hrs by Western blotting; type: functional, cell-based
Outline: (§5)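 DU-145 lysates were analysed by immunoblot for cyclin D1 and Bcl-2 after dosing across a concentration range. Cells were lysed on ice and cleared by centrifugation. Protein was quantified by Bradford, run on 12% SDS-PAGE and transferred to PVDF, with chemiluminescent detection. α-Tubulin served as loading control; n=3 independent experiments.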

DU-145 [11] = test: Induction of apoptosis in human DU145 cells assessed as decreased levels of Bcl-2 at 3 to 18 uM after 48 hrs by Western blotting; type: functional, cell-based; outline: as §5
[12] = target: Mitogen-activated protein kinase; ERK1/ERK2 (Homo sapiens) (UniProt P27361+P28482); test: Inhibition of human ERK1/2 phosphorylation in human DU145 cells after 48 hrs by Western blotting; type: cell-based; conditions: DU-145
Outline: (§6)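 DU-145 cells were treated at 3, 12 and 18 µM and phospho-ERK1/2 and phospho-p38 were assessed by Western blot. Lysis was on ice with centrifugation, then Bradford protein assay, 12% SDS-PAGE, PVDF transfer and chemiluminescent detection.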

[13] = target: MAP kinase p38 (Homo sapiens) (UniProt O15264+Q15759+Q16539+P53778); test: Inhibition of human p38 phosphorylation in human DU145 cells after 48 hrs by Western blotting; type: cell-based; conditions: DU-145; outline: as §6
DU-145 [14] = test: Induction of apoptosis in human DU145 cells assessed as cleaved caspase 3 at 3 to 12 uM after 48 hrs by Western blotting; type: functional, cell-based; outline: as §4

Mitogen-activated protein kinase; ERK1/ERK2 (Homo sapiens), sequence (P27361 whole entry, looked up): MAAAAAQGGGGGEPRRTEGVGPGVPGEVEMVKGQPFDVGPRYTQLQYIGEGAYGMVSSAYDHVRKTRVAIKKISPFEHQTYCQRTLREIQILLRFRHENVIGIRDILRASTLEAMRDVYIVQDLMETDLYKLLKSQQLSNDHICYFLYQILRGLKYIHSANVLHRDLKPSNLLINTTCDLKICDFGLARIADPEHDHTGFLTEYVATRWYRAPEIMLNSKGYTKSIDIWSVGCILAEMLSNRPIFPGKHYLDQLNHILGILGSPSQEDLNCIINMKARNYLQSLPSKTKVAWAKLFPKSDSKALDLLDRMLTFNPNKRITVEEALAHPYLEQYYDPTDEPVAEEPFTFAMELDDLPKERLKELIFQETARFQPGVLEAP
Mitogen-activated protein kinase; ERK1/ERK2 (Homo sapiens), sequence (P28482 whole entry, looked up): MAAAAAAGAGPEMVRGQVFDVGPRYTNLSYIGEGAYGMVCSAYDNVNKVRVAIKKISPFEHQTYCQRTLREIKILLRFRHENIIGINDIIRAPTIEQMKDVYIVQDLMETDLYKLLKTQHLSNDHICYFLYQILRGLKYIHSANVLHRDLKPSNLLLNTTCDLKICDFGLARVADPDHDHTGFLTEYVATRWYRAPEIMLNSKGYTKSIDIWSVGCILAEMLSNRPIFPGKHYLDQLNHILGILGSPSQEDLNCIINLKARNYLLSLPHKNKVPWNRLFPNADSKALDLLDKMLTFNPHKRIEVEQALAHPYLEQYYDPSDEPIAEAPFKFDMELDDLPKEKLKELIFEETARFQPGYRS

Row | Structure (SMILES) | LC50 (CCRF-CEM) | TGI (CCRF-CEM) | GI50 (NCI-H23) | LC50 (NCI-H23) | TGI (NCI-H23) | GI50 (NCI-H322M) | LC50 (concentration causing 50% net cell kill) (NCI-H322M) | TGI (NCI-H322M) | GI50 (MDA-MB-435) | LC50 (MDA-MB-435) | TGI (MDA-MB-435) | GI50 (SK-MEL-2) | LC50 (SK-MEL-2) | TGI (SK-MEL-2) | GI50 (OVCAR-3) | TGI (OVCAR-3) | CC50 (OVCAR-3) | GI50 (DU-145 [1]) | LC50 (DU-145 [1]) | TGI (DU-145 [1]) | further results
1 | O=C1c2ccccc2C(=O)c2c1cc(Sc1cccc(Cl)c1)c1nsnc21 | > 100 µM | 6.26 µM | 1 µM | 22.8 µM | 3.58 µM | 18.6 µM | 61.9 µM | 33.9 µM | 1.53 µM | 7.24 µM | 3.33 µM | 2.34 µM | 9.87 µM | 4.81 µM | 0.45 µM | 1.74 µM | 6.5 µM | 2.27 µM | 14.3 µM | 5.09 µM | GI50 (CCRF-CEM): 0.56 µM; GI50 [2]: 1.97 µM; LC50 [2]: > 100 µM; TGI [2]: 6.55 µM
2 | CC(C)Sc1cc2c(c3nsnc13)C(=O)c1ccccc1C2=O | > 100 µM | 0.58 µM | 0.56 µM | 8.48 µM | 2.58 µM | 2.85 µM | 38.7 µM | 11 µM | 0.2 µM | 0.74 µM | 0.39 µM | 0.99 µM | 5.87 µM | 2.42 µM | 0.25 µM | 0.638 µM | 2.98 µM | 1.45 µM | 26.4 µM | 6.64 µM | GI50 [2]: 1.62 µM; LC50 [2]: > 100 µM; TGI [2]: 6.27 µM; viability at 72 h [3]: 80%; viability at 72 h [4]: 50%; viability at 72 h [5]: 60%; Activity (DU-145 [6]): Active; Activity (DU-145 [7]): Active; Activity (DU-145 [8]): Active; Activity (DU-145 [9]): Active; Activity (DU-145 [10]): Active; Activity (DU-145 [11]): Active; inhibition [12]: Active; inhibition [13]: Active; Activity (DU-145 [14]): Active
3 | O=C1c2ccccc2C(=O)c2c1cc(Sc1ccc(F)cc1F)c1nsnc21 | 57.8 µM | 6.35 µM | 1.88 µM | 43.1 µM | 6.99 µM | 96.5 µM | > 100 µM | > 100 µM | 1.94 µM | 7.07 µM | 3.7 µM | 2.34 µM | 9.41 µM | 4.69 µM | 1.82 µM | 3.44 µM | 6.52 µM | 6.3 µM | 45 µM | 18.7 µM | GI50 (CCRF-CEM): 0.7 µM; GI50 [2]: 2.81 µM; LC50 [2]: > 100 µM; TGI [2]: > 100 µM
4 | O=C1c2ccccc2C(=O)c2c1cc(SCc1ccccc1)c1nsnc21 | > 50 µM | 5.06 µM | 8.25 µM | > 50 µM | > 50 µM | > 50 µM | > 50 µM | > 50 µM | 9.19 µM | 37.3 µM | 18.5 µM | 8.58 µM | 33.7 µM | 18.6 µM | 8.16 µM | 15.1 µM | 27.9 µM | 10.2 µM | 38.8 µM | 19.9 µM | GI50 (CCRF-CEM): 1.3 µM; GI50 [2]: 17.3 µM; LC50 [2]: > 50 µM; TGI [2]: > 50 µM
5 | O=C1c2ccccc2C(=O)c2c1cc(Sc1ccccc1Br)c1nsnc21 | > 50 µM | > 50 µM | 13.5 µM | > 50 µM | > 50 µM | > 50 µM | > 50 µM | > 50 µM | 9.23 µM | 32.7 µM | 17.4 µM | 13.8 µM | > 50 µM | 34.1 µM | 10.2 µM | 22.8 µM | > 50 µM | 21.5 µM | > 50 µM | > 50 µM | GI50 (CCRF-CEM): 4.88 µM; GI50 [2]: 17.8 µM; LC50 [2]: > 50 µM; TGI [2]: > 50 µM

Source: ChEMBL document CHEMBL3621107, “Ring fusion strategy for synthesis and lead optimization of sulfur-substituted anthra[1,2-c][1,2,5]thiadiazole-6,11-dione derivatives as promising scaffold of antitumor agents” (Eur J Med Chem, 2015)
